In the library only some 2.3% were active in any assay of this set; here they are far more common.
SF-1 act: activators of human nuclear receptor SF-1; CHO-K1 Gal4-SF-1 LBD luciferase reporter; % increase over DMSO SF-1-specific signal; hit rate 1.9% among 65,000; Q13285; activation, % at 10 µM;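 active = activation above the mean activation of all tested compounds plus 3 SD, cut at about 50% in these data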
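Material: CHO-K1 cells with Gal4–hSF-1 LBD chimera plus Gal4-driven luciferase / Input: 4,000 CHO-K1 cells per well / Incubation: compound exposure 20 h at 37 °C / Signal: luminescence read 15 min after SteadyLite luciferase reagent, after room-temperature equilibration / Read-out: percent activation versus DMSO / Benchmarks: DMSO negative control and −SF1 background wells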
RORa activator: activates the human nuclear receptor RORA; P35398; CHO-K1 Gal4-RORA LBD luciferase reporter, luminescence; percent increase over mock-subtracted basal signal; activation, % at 10 µM; hit rate 1.5% among 65,000;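 active = activation above the mean of all tested compounds plus 3 SD, cut at about 49% in these data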
Target sequence (P35398 whole entry, looked up, the tested form may be a part): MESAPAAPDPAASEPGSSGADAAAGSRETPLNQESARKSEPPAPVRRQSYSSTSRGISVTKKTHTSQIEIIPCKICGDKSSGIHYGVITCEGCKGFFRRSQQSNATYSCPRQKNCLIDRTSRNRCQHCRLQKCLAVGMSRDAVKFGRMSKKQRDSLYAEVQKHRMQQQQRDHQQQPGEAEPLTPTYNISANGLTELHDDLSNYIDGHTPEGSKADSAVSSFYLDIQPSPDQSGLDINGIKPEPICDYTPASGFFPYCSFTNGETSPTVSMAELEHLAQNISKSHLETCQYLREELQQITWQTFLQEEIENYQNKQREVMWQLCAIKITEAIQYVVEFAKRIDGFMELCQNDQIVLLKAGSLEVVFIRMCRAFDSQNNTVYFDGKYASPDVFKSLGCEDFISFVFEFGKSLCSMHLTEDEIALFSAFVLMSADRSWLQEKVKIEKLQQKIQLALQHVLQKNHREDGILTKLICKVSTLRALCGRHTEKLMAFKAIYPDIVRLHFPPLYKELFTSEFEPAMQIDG
JNK3 inh: inhibitors of human JNK3 kinase | P53779 | purified JNK3 kinase activity, HTS | inhibition, % at 8 µM | hit rate 0.61% among 60,000; in the data active = inhibition above about 17%
Calb biofilm kill: kills Candida albicans biofilms; C. albicans biofilm + clotrimazole, Alamar Blue; inhibition, % at 6 µM; hit rate 0.14% among 85,000; AID 834;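 active = inhibition above 20%; inactive = inhibition below 20%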;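 also: preformed 24 hr biofilms exposed to compound for 48 hr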
Of the large screens only hits and unclear results are named; the others gave an inactive call.

CC(=O)Nc1ccc2nc(-c3ccccn3)[nH]c2c1	RORa activator 65
CC1CCc2c(sc3ncnc(N4CCN(S(=O)(=O)c5cccc6nonc56)CC4)c23)C1 (stereo not given)	none (no result: SF-1 act, RORa activator, JNK3 inh)
O=c1oc2cc(Cl)ccc2n1CSc1nc2ccccc2s1	none (no result: SF-1 act, RORa activator, JNK3 inh)
COc1ccc2nc(NC(=O)C3COc4ccccc4O3)sc2c1 (stereo not given)	none
O=C(CN1C(=O)c2ccccc2C1=O)Nc1ccc(-c2nc3ccccc3o2)cc1	none
COc1cc(C(=O)Nc2ccc(N(C)C)cc2)cc(OC)c1OC	SF-1 act 62, RORa activator 84
Cc1ccc(-n2ncc3c(=O)n(CC#N)cnc32)cc1C	none
CC(C)Oc1cc(O)c2c(=O)c(-c3ccc(O)cc3)coc2c1	SF-1 act 58
Cc1cc(NCCN2CCOCC2)n2ncc(-c3ccc(Cl)cc3)c2n1	none (no result: Calb biofilm kill)
O=C(c1nc2nc(-c3cccs3)cc(C(F)(F)F)n2n1)N1CCN(Cc2ccccc2)CC1	none (no result: SF-1 act, RORa activator, JNK3 inh)
COc1cccc(-c2nnc3n2N=C(c2cc(OC)ccc2OC)CS3)c1	none (no result: JNK3 inh, Calb biofilm kill)
O=C(c1cc2c(=O)oc3ccccc3c2s1)N1CCOCC1	none
O=C(CSc1ccc2nnc(-c3ccccc3)n2n1)N1CCCCC1	none
CCOC(=O)CSc1nc2c(sc3ccccc32)c(=O)n1CCCN1CCOCC1	JNK3 inh 24
O=C(CSc1ccc2nnc(-c3ccccn3)n2n1)N1CCOCC1	Calb biofilm kill 46
Cc1c(C(=O)NCc2ccoc2)oc2ccc3c(c12)C(=O)CC(C)(C)O3	SF-1 act 73, RORa activator 71
Cc1cccc(NC(=O)c2cnc3sccn3c2=O)c1C	RORa activator 74 (no result: Calb biofilm kill)
O=C(Nc1cccnc1)c1c(F)c(F)c(F)c(F)c1F	Calb biofilm kill 23
COc1ccc(-c2cc(C(=O)Nc3ccccc3SC)no2)cc1OC	none (no result: Calb biofilm kill)
CNc1nc(-c2ccc(Cl)cc2)cs1	SF-1 act 64 (no result: JNK3 inh)
O=C(Nc1cnc2sccn2c1=O)c1ccccc1Cl	SF-1 act 52 (no result: JNK3 inh)
Cc1nc2c3cnn(-c4ccc(C)c(C)c4)c3ncn2n1	SF-1 act 65
Cn1c(C(=O)NCc2ccccc2)cc2oc3ccccc3c21	none (no result: SF-1 act, RORa activator, JNK3 inh)
CC(=O)Nc1ccc(-c2cn3ccsc3n2)cc1	none
CCOC(=O)CC(=O)CSc1nc(-c2cccnc2)ccc1C#N	none
O=C(CNc1ccccc1)Nc1ccc(F)cc1	SF-1 act 61
O=C(CCN1C(=O)c2ccccc2C1=O)Nc1ccc(-c2cn3ccsc3n2)cc1	SF-1 act 65
CCOC(=O)N1CCC(NC(=O)Cn2ncc3ccccc32)CC1	none
O=C(c1ccc(NC2=NC3CS(=O)(=O)CC3S2)cc1)N1CCc2ccccc2C1 (stereo not given)	Calb biofilm kill 29
COc1cccc(Cn2c(-c3nonc3N)nc3ccccc32)c1	SF-1 act 62
CCOC(=O)N1CCC(NC(=O)CSc2cc(=O)n(C)c3ccc(Cl)cc23)CC1	none
CCn1c(=O)n(CC)c2cc(S(=O)(=O)Nc3cc(C)cc(C)c3C#N)ccc21	none (no result: SF-1 act, RORa activator, JNK3 inh)
CCOC(=O)Cn1nc(C)c2c1CCCC2=O	none (no result: SF-1 act, RORa activator, JNK3 inh)
CCOC(=O)CSc1nc2cc(OCC)ccc2cc1C#N	RORa activator 53
CN(C(=O)CSc1nnc(-c2ccco2)o1)C1CCCCC1	RORa activator 50
O=C(Nc1ccc(-c2cn3ccsc3n2)cc1)C1CCCC1	SF-1 act 58
COc1ccc(-c2nnc(SCCc3ccccc3)n2N)cc1	none
Cc1ccccc1Cn1ccc(NC(=O)c2nc3ncccn3n2)n1	none
Cc1nn(-c2ccccc2)c2sc(C(=O)N3CCOCC3)cc12	SF-1 act 94, RORa activator 58
COc1ccc(OCC(=O)Nc2ccccc2O)cc1	Calb biofilm kill 82 (no result: SF-1 act, RORa activator, JNK3 inh)
CCOC(=O)CSC1=C(C#N)C(c2ccc3c(c2)OCO3)CC(=O)N1 (stereo not given)	none
CCOc1cccc(-c2nnc3n2N=C(c2cc(OC)ccc2OC)CS3)c1	RORa activator 61 (no result: JNK3 inh)
CC(=O)Nc1cccc2c1C(=O)NC2=O	none
O=c1c2c3c(sc2nc2sc(CN4CCOCC4)cn12)CCCC3	none
Cn1c(C(=O)NCc2cccs2)cc2oc3ccccc3c21	SF-1 act 54, RORa activator 60 (no result: Calb biofilm kill)
COc1cc(N2CCCC2)c(OC)cc1/C=c1/sc2nc3ccccc3n2c1=O	SF-1 act 54
COc1ccc(-n2ncc3c(NCc4cccs4)ncnc32)cc1	SF-1 act 82
Nc1cc(C(=O)O)ccc1Nc1ccccc1	none (no result: Calb biofilm kill)
NC(=O)c1c(NC(=O)C2CCCO2)sc2c1CCC2 (stereo not given)	JNK3 inh 31
CCOC(=O)c1cnn2c(C)cc(-c3ccc(F)cc3)nc12	RORa activator 68
CCc1ccccc1Nc1ccc(C(=O)O)cc1N	SF-1 act 60
O=C(Nc1ccc(F)cc1)c1ccccc1	none (no result: SF-1 act, RORa activator, JNK3 inh)
O=C(c1ccc(NC2=NC3CS(=O)(=O)CC3S2)cc1)N1CCN(Cc2ccccc2)CC1 (stereo not given)	none (no result: SF-1 act, RORa activator, JNK3 inh)
CCC(C)NC(=O)CSc1nc2c(sc3ccccc32)c(=O)n1CCCN1CCOCC1 (stereo not given)	none (no result: SF-1 act, RORa activator, JNK3 inh)
Cc1noc(C)c1CSc1nc2ccccc2n1CCc1ccccc1	none
Cc1ccccc1Cn1ccc(NC(=O)c2onc(C)c2Cl)n1	RORa activator 87
CCc1nc(SCC(=O)N2CCCc3ccccc32)c2c(=O)n(C)c(=O)n(C)c2n1	none
COC(=O)C(C)Sc1snnc1-c1ccccc1 (stereo not given)	none (no result: SF-1 act, RORa activator, JNK3 inh)
Cc1cccc(NC(=O)c2cnc3sccn3c2=O)c1	none
c1cnc2c(SCc3ccc(-c4nnco4)cc3)cccc2c1	SF-1 act 62
CC(=O)n1cc(C(C[N+](=O)[O-])SCCN)c2ccccc21 (stereo not given)	none (no result: SF-1 act, RORa activator, JNK3 inh)
COc1cccc2cc(C(=O)Nc3cccnc3N3CCOCC3)c(=O)oc12	none (no result: JNK3 inh)
COc1cccc(-c2cc(C(=O)Nc3ccccc3SC)no2)c1	RORa activator 66
Nc1ccc(-c2nc3ccccc3[nH]2)cc1	SF-1 act 56
Cc1c(C#N)c2ccccc2n1CC(=O)N1CCCC1	none
Cn1c(C(=O)NCC2CCCO2)cc2oc3ccccc3c21 (stereo not given)	SF-1 act 50, RORa activator 59 (no result: Calb biofilm kill)
Cc1ccc(-c2nc3cnccn3c2Nc2ccccc2)o1	RORa activator 49
CCOC(=O)CSc1nc(-c2ccncc2)ccc1C#N	SF-1 act 80
Cc1cc(C(=O)CNCc2ccco2)c(C)n1-c1ccc(F)cc1	SF-1 act 53, RORa activator 70
c1ccc2[nH]c(SCc3ccc(-c4nnco4)cc3)nc2c1	none
O=C(CSc1nnc(-c2ccc(O)cc2)n1Cc1ccco1)c1cccs1	none
CCNc1nc(-c2ccc(Cl)cc2)cs1	RORa activator 50 (no result: JNK3 inh)
COC(=O)c1ccc(NC(=O)C23CCC(C)(C(=O)O2)C3(C)C)cc1 (stereo not given)	none (no result: SF-1 act, RORa activator, JNK3 inh)
Cc1ccc(C(=O)Nc2cc(C)c(OCC(=O)N3CCOCC3)c(C)c2)cc1	none (no result: SF-1 act, RORa activator, JNK3 inh)
CCOc1ccc(OCC)c(NC(=O)CSc2nc3c(c(=O)n(C)c(=O)n3C)n2C(C)C)c1	SF-1 act 101
O=C(NNC(=O)c1ccccc1Br)c1ccc(SCC2CCCO2)c([N+](=O)[O-])c1 (stereo not given)	none (no result: SF-1 act, RORa activator, JNK3 inh)

From PubChem BioAssay
